Experimental data from publication PMC10099395 (Chemistry (Weinheim an Der Bergstrasse, Germany), 2022).

Key:
[1] = test system: MRC-5 cells (noncancerous lung fibroblast); experiment: Cytotoxicity assay; type: cell-based; details: Homo sapiens, MRC5, 96 h, read-out: GI50, MRC-5
Procedure, shortened: (§1)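 Adherent cells grown in MEM GlutaMAX with 10 % FBS, 1 % penicillin/streptomycin and 1 % non-essential amino acids at 37 °C, 5 % CO₂, passaged with TrypLE. Cells were plated at 0.125×10⁵ cells mL⁻¹ and test compound in DMSO was added after 4 h ([…], 0.5 % v/v DMSO). After 96 h, CellTiter-Glo luminescence was read and viability expressed relative to the DMSO control. Each condition was run at least three times, with two technical replicates per plate.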

[2] = test system: T98G cells (multidrug-resistant glioblastoma); experiment: Cytotoxicity assay; type: cell-based; details: Homo sapiens, 96 h, read-out: GI50, T98G
Procedure, shortened: as §1

[3] = test system: A549 cells (cisplatin-resistant non-small-cell lung carcinoma); experiment: Cytotoxicity assay; type: cell-based, human; details: for GI50: Homo sapiens, A549, 96 h, read-out: GI50, A549
Procedure, shortened: as §1

[4] = test system: 25TAG (G4-DNA, hybrid-2, variant of human telomeric sequence); experiment: Fluorescence-melting experiments; type: binding; details: pure ligand 0.4 μM, DNA 0.2 μM
Procedure, shortened: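 FAM/TAMRA-labelled oligonucleotides were annealed (95 °C, 5 min) at 0.23 μM in target-specific buffer. Final concentrations were 0.2 μM DNA and 1 μM ligand; as-synthesized mixtures were diluted in buffer without further treatment, and pure ligands were run at 0.1–1.0 μM. Melting used a 0.5 °C min⁻¹ ramp with FAM-channel fluorescence. Tm came from first-derivative peaks, and ΔTm was the difference of means from three experiments. ΔTm detection tops out at 36 °C (96 °C).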

[5] = test system: 25TAG (5′-FAM, 3′-TAMRA) (DNA, G4) TAGGGTTAGGGTTAGGGTTAGGGTT; experiment: fluorescence melting; details: 100 mM KCl; 10 mM LiAsO2Me2, pH 7.2; 0.4 μM compound, 0.2 μM DNA

| ΔT m [5] | SMILES | GI50 [1] | GI50 [2] | GI50 [3] | selectivity index, A549 with respect to MRC-5 cells ([3]; ratio of GI50 values, 96 h) | ΔTm, 25TAG, pure ligands [4] |
| --- | --- | --- | --- | --- | --- | --- |
|  | C[n+]1cccc2cc(C=NNC(=O)c3ccc4ccc5ccc(C(=O)NN=Cc6ccc7c(ccc[n+]7C)c6)nc5c4n3)ccc21.[I-].[I-] [3Ef] | 26.7 ± 2.4 µM | 11.2 ± 1.4 µM | 0.4 ± 0.06 µM | ~67 |  |
|  | O=C(NN=Cc1ccc(C[n+]2ccccc2)cc1)c1ccc2ccc3ccc(C(=O)NN=Cc4ccc(C[n+]5ccccc5)cc4)nc3c2n1.[Br-].[Br-] [3Ei] | 59.1 ± 5.5 µM | 29.7 ± 2 µM | 3.2 ± 0.6 µM |  | > 30 °C |
| > 30 °C | C[n+]1cc(NC(=O)c2ccc3ccc4ccc(C(=O)Nc5cc6ccccc6[n+](C)c5)nc4c3n2)cc2ccccc21 |  |  |  |  |  |
